Source: PubChem BioAssay
The list is not random: actives were taken first. Their share in the collection is about 2.1%.
aDG glyco act: increases alpha dystroglycan glycosylation; hit rate 0.22% among 360,000; AID 624168; activation, % at 10 µM; Pro5-aDG cells, alpha-DG glycosylation AlphaScreen (IIH6); 0% Pro5, 100% B10-LARGE cell signal;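 active = activation of at least 8% versus controls, or a plate z-score of at least 8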;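 note: Pro5 are CHO cells carrying HIG-tagged alpha-DG that lacks glycosylation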
Cardio protect: protects H9c2 cardiomyocytes from peroxide injury; H2O2 injury protection, ATPLite, 2 h; protection from H2O2 cell death, % at 20 µM; hit rate 0.63% among 360,000; AID 588492;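 active = compounds giving at least 50% protection of heart cells from peroxide-induced death in the single-dose screen, raw or plate-pattern-corrected value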;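 note: 0% = DMSO wells with peroxide and 100% = DMSO wells without peroxide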
PfG6PD inh: PfG6PD (Plasmodium falciparum) enzyme inhibition; PfGluPho enzyme, NADPH resazurin-diaphorase fluorescence; inhibition, % at 20 µM; hit rate 0.78% among 350,000;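 active = inhibition reaching at least a set limit at 20 µM in the primary screen, cut at about 59% in these data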;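 note: 0% = DMSO wells with substrate and 100% = DMSO wells lacking glucose-6-phosphate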
UCH37 inh: blocks the human deubiquitinase UCH37. purified proteasome/UCH37, Ub-AMC cleavage fluorescence. Q9Y5K5. inhibition, % (concentration not given with the values). hit rate 0.33% among 330,000;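 active = mean inhibition over replicate wells above about 20%, limit read from the data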;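 note: 0% = compound-free wells with enzyme and 100% = wells lacking proteasome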
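Schedule: 30 min plus 25 min, room temperature / Material: human UCH37 within purified proteasomes / Technique: AMC fluorescence intensity at 355/460 nm / Buffer or medium: pH 7.4 Tris-HCl (50 mM) with ovalbumin, ATP-MgCl2, DTT / Controls: wells without proteasome as full block, compound-free enzyme plus substrate as uninhibited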
B2AR ag: human beta-2 adrenergic receptor agonism by FAP | P07550 | Am2.2-beta2AR cells, FAP receptor internalization, flow cytometry | response, % (concentration not given with the values) | hit rate 0.43% among 340,000 | AID 504454;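 active = response above a set limit, near 3 SD of response in nonfluorescent compounds, cut at about 42% in these data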
Target sequence (P07550 whole entry, looked up): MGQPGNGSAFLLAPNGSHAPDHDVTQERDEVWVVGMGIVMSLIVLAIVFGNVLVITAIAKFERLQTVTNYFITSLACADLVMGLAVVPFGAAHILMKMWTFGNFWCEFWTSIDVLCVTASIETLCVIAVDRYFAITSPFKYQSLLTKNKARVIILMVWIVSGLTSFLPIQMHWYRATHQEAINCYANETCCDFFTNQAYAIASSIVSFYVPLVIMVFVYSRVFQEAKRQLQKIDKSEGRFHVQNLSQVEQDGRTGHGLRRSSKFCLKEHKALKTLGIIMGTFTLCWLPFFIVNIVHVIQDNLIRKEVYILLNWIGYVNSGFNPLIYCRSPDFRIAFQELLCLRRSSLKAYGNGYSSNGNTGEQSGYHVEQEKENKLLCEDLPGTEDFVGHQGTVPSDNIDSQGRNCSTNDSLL
HKDC1 inh: HKDC1 (human) hexokinase inhibition. Q2TB90. recombinant HKDC1, G6PDH/diaphorase resazurin coupled fluorescence. inhibition, % at 20 µM. hit rate 0.16% among 340,000;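 active = inhibition above about 35% when tested at 20 µM, limit read from the data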;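 note: plate controls were DMSO wells with enzyme for no effect and DMSO wells lacking enzyme for full effect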
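Assay system: recombinant HKDC1 hexokinase; detection: coupled resazurin fluorescence, excitation 525 nm, emission 613 nm; benchmarks: DMSO-plus-enzyme-mix negative control, buffer-substituted positive control; compound dosing: single 20 µM dose; schedule: 90 min at room temperature in dark; also added: glucose plus 1 mM ATP as hexokinase substrates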
aDG conf: alpha-DG glycosylation activation, confirmation. shares compounds with aDG glyco act. Pro5-aDG cells, IIH6 AlphaLISA; scaled to LARGE-overexpressing B10 cells as 100%. activation, % at 10 µM (by protocol). hit rate 17% among 600. AID 651671;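 active = activation of at least 7% in one or more replicates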;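 note: cells exposed to compound for two days before detection; 0% = DMSO-treated Pro5 cells and 100% = DMSO-treated B10-LARGE cells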
Starred values were filed as active, the others as inactive; nt = no result shown.

SMILES	aDG glyco act	Cardio protect	PfG6PD inh	UCH37 inh	B2AR ag	HKDC1 inh	aDG conf
CC(=NNC(=O)Nc1ccccc1)c1ccc2ccccc2c1	nt	nt	nt	6	nt	nt	nt
COc1ccc(-c2ccc3c(c2)S(=O)(=O)c2cccc(C(=O)NCc4cccc(OC(F)(F)F)c4)c2C3=O)cc1OC	18*	4	-6	4	-3	-6	1
COc1cc(/C=C2/C(C)=C(C#N)c3nc(N)c(C#N)c(C)c32)ccc1OCC(=O)O	nt	nt	5	nt	-3	4	nt
C=CCn1c(=N)n(CC(=O)c2ccc(Cl)cc2)c2ccccc21	6.7*	-5	30	4	-4	-8	6.3*
c1ccc2c(N3CCCCCC3)nc(-c3ccncc3)nc2c1	7.0*	7	16	0	7	3	0
O=C(COc1ccc(NS(=O)(=O)c2ccc(F)cc2)cc1)N1CCOCC1	11*	2	-7	0	6	8	-1
COC(=O)C1=C(C)OC(N)=C(C#N)C1c1cccnc1 (stereo not drawn)	0	-1	-6	6	-8	3	nt
Cn1c(=O)c2c(ncn2CCC(=O)NN=Cc2ccccc2)n(C)c1=O	nt	nt	nt	5	nt	nt	nt
O=C(NCCc1ccccc1)c1ccc(-c2ccc(F)cc2)o1	5.1*	-1	9	3	1	3	-1
CCOc1cc(C=NNC(=O)Cn2nc([N+](=O)[O-])cc2C)ccc1OCc1cccc2ccccc12	nt	nt	nt	0	nt	nt	nt
O=C(NCc1ccccc1)C(c1ccc(F)cc1)N(Cc1ccco1)C(=O)c1ccccn1 (stereo not drawn)	0	26	-6	6	12	-1	nt
Cc1cc(C)n(-c2nc(NCCC(C)C)c3c4c(sc3n2)COC(C)(C)C4)n1	4.8*	-13	9	nt	3	2	3
CN1C(=O)c2cccc(NCCCCCCN3C(=O)c4ccccc4C3=O)c2C1=O	4.5*	-20	5	-55	1	-3	-1
CC(=NN1CCN(c2ccc(Cl)cc2)CC1)c1ccco1	nt	nt	nt	1	nt	nt	nt
Cc1noc(/C=C/N(C)C)c1S(=O)(=O)N1CCC(C(=O)Nc2ccc(Cl)cc2)CC1	8.6*	-1	1	3	9	-3	2
COCCCN1C(=O)C(O)=C(C(=O)c2ccco2)C1c1ccccc1 (stereo not drawn)	0	0	4	0	-6	-5	nt
CCCCNC(=O)ON=C(N)CS(=O)(=O)C(C)(C)C	nt	nt	nt	1	nt	nt	nt
CC(=NNC(=O)c1cc(C(C)C)[nH]n1)c1ccco1	nt	nt	nt	4	nt	nt	nt
O=C1CSC(=S)N1N=Cc1ccc2c(c1)OCCO2	nt	nt	nt	10	nt	nt	nt
Clc1cccc(-c2cc3nc4c(c(NCc5ccco5)n3n2)CCCC4)c1	1	-6	51	-57	-1	7	nt
Cc1ccc2ccc3cccnc3c2n1	3.6*	-13	20	nt	-4	1	4.7*
COc1ccc(-n2ccc(-c3nn(-c4cccc(C(F)(F)F)c4)ccc3=O)n2)cc1	0	4	25	1	2	-5	nt
COc1ccc(NC(=O)c2cc(OC)c(OC)c(OC)c2)cn1	3.7*	10	4	6	4	-2	0
CCOc1ccc(NC(=O)Nc2ccc3nsnc3c2)cc1	1	-20	32	-4	5	-1	nt
NC(=NOC(=O)CCCC(=O)O)c1ncc(C(F)(F)F)cc1Cl	nt	nt	nt	0	nt	nt	nt
Cc1ccc(S(=O)(=O)c2c(N)n(Cc3ccco3)c3nc4ccccc4nc23)cc1C	40*	-8	24	-238	-7	6	1
c1coc(Cn2c(SCc3nc4ccccc4[nH]3)nnc2-c2cccs2)c1	0	0	14	0	-7	-6	nt
COc1ccc2c(Cl)c(-c3nnc(SCC(=O)c4ccccc4)n3C)sc2c1	4.3*	-19	3	1	-15	-2	1
